Test results published in ChEMBL document CHEMBL4334465, “SAR Studies on Aromatic Acylhydrazone-Based Inhibitors of Fungal Sphingolipid Synthesis as Next-Generation Antifungal Agents” (J Med Chem, 2019).
≈ marks a conversion by molar mass, not a printed value.

Columns and labels:
[Candida] auris [1] = Antifungal activity against Candida auris assessed as FICI in presence of caspofungin; assay type: functional, Candidozyma auris
Summary of the method: (§1)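 Checkerboard combination scored by fractional inhibitory concentration index. Acylhydrazone serially diluted 16 to 0.015 μg/mL (11 dilutions). Partner drug in seven dilutions: fluconazole 12 to 0.19 μg/mL, amphotericin B 5 to 0.078 μg/mL, caspofungin, itraconazole or voriconazole 8 to 0.007 μg/mL.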

Pichia kudriavzevii [2] = assay: Antifungal activity against fluconazole-resistant Candida krusei assessed as FICI in presence of itraconazole; assay type: functional
Summary of the method: (§2)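 Checkerboard in 96-well plate. Test compound diluted 16 to 0.015 μg/mL (11 dilutions) against the partner drug in seven dilutions: fluconazole 12 to 0.19 μg/mL, caspofungin, itraconazole or voriconazole 8 to 0.007 μg/mL. Fractional inhibitory concentration index (FICI) calculated from the combinations.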

Cryptococcus neoformans [3] = assay: Fungicidal activity against Cryptococcus neoformans H99 measured up to 96 hrs by time-kill assay; assay type: functional, organism-based; details: var grubii H99
Summary of the method: (§3)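 Overnight C. neoformans washed in PBS and resuspended in HEPES-buffered YNB, pH 7.4. 2 × 10⁴ cells exposed to a range of drug concentrations in 10 mL with 0.5% DMSO final, at 37°C, 5% CO₂, shaking at 200 rpm. Aliquots sampled over 96 h, diluted and plated on YPD; CFU counted after 48 h at 30°C.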

Cryptococcus neoformans [4] = assay: Antifungal activity against Cryptococcus neoformans H99 assessed as FICI in presence of amphotericin B; assay type: functional, var grubii H99; summary of the method: as §1
Candida albicans [5] = assay: Antifungal activity against Candida albicans assessed as FICI in presence of caspofungin; assay type: functional; summary of the method: as §1
A549 = assay: Cytotoxicity against human A549 cells after 24 to 48 hrs by MTT assay; assay type: functional; details: read-out: LD50 (the source's name)
Summary of the method: (§4)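 A549 and HepG2 kept in DMEM with 10% FBS and 1% pen-strep. At passage 7, seeded at 10⁵ cells/well and allowed to adhere 14 h. Compound added at 0.03–128 μg/mL, untreated wells as controls. Incubation 37°C, 5% CO₂ for 24 or 48 h. MTT (5 mg/mL in PBS) added for 4 h, formazan dissolved in DMSO, OD570.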

Aspergillus fumigatus [6] = assay: Antifungal activity against Aspergillus fumigatus assessed as FICI in presence of fluconazole; assay type: functional; summary of the method: as §1
Cryptococcus neoformans [7] = assay: Fungicidal activity against Cryptococcus neoformans H99 measured after 24 hrs by time-kill assay; assay type: functional, var grubii H99; summary of the method: as §3
Candida parapsilosis [8] = assay: Antifungal activity against Candida parapsilosis assessed as FICI in presence of fluconazole; assay type: functional; summary of the method: as §1
Aspergillus fumigatus [9] = assay: Antifungal activity against Aspergillus fumigatus assessed as FICI in presence of itraconazole; assay type: functional; summary of the method: as §1
Candida parapsilosis [10] = assay: Antifungal activity against Candida parapsilosis measured after 24 to 72 hrs; assay type: functional; details: Lodderomyces parapsilosis
Summary of the method: (§5)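 Modified CLSI broth microdilution with inoculum per M27A3. Compounds were serially diluted 32 to 0.03 μg/mL. Media: C. neoformans in HEPES-buffered YNB without amino acids (pH 7.0, 2% glucose); Candida strains in YNB without ammonium sulfate or amino acids plus 1% asparagine (pH 7.0, 2% glucose); A. fumigatus in RPMI (pH 7.0, 2% glucose).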

Cryptococcus neoformans [11] = assay: Antifungal activity against Cryptococcus neoformans H99 assessed as FICI in presence of fluconazole; assay type: functional, var grubii H99; summary of the method: as §1
Candida albicans [12] = assay: Antifungal activity against Candida albicans measured after 24 to 72 hrs; assay type: functional; summary of the method: as §5
Pichia kudriavzevii [13] = assay: Antifungal activity against Candida krusei 6258 assessed as FICI in presence of voriconazole; assay type: functional; summary of the method: as §1
Cryptococcus neoformans [14] = assay: Antifungal activity against Cryptococcus neoformans H99 measured after 24 to 72 hrs; assay type: functional; details: var grubii H99; summary of the method: as §5
Candida albicans [15] = assay: Antifungal activity against Candida albicans assessed as FICI in presence of itraconazole; assay type: functional; summary of the method: as §1
Pichia kudriavzevii [16] = assay: Antifungal activity against fluconazole-resistant Candida krusei assessed as FICI in presence of caspofungin; assay type: functional; summary of the method: as §2
Candida albicans [17] = assay: Antifungal activity against Candida albicans assessed as FICI in presence of voriconazole; assay type: functional; summary of the method: as §1
Cryptococcus neoformans [18] = assay: Antifungal activity against Cryptococcus neoformans H99 assessed as FICI in presence of itraconazole; assay type: functional, var grubii H99; summary of the method: as §1
HepG2 = assay: Cytotoxicity against human HepG2 cells after 24 to 48 hrs by MTT assay; assay type: functional; details: read-out: LD50 (the source's name); summary of the method: as §4
Candida parapsilosis [19] = assay: Antifungal activity against Candida parapsilosis assessed as FICI in presence of itraconazole; assay type: functional; summary of the method: as §1
Pichia kudriavzevii [20] = assay: Antifungal activity against fluconazole-resistant Candida krusei assessed as FICI in presence of voriconazole; assay type: functional; summary of the method: as §2
Candida parapsilosis [21] = assay: Antifungal activity against Candida parapsilosis assessed as FICI in presence of caspofungin; assay type: functional; summary of the method: as §1
[Candida] auris [22] = Antifungal activity against Candida auris assessed as FICI in presence of itraconazole; assay type: functional, Candidozyma auris; summary of the method: as §1
Cryptococcus neoformans [23] = assay: Antifungal activity against Cryptococcus neoformans H99 assessed as FICI in presence of voriconazole; assay type: functional, var grubii H99; summary of the method: as §1
Aspergillus fumigatus [24] = assay: Antifungal activity against Aspergillus fumigatus measured after 24 to 72 hrs; assay type: functional; summary of the method: as §5
[Candida] auris [25] = Antifungal activity against Candida auris measured after 24 to 72 hrs; assay type: functional; details: Candidozyma auris; summary of the method: as §5
Pichia kudriavzevii [26] = assay: Antifungal activity against Candida krusei measured after 24 to 72 hrs; assay type: functional
Summary of the method: (§6)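 MIC by modified CLSI broth microdilution. Candida strains grown in YNB without ammonium sulfate or amino acids with 1% asparagine, pH 7.0, 2% glucose. Inoculum per CLSI M27A3. Compound serially diluted 32 to 0.03 μg/mL. Incubation 37°C, 5% CO₂, 24–72 h, then OD450. MIC80 taken as the lowest concentration giving 80% growth inhibition versus untreated control.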

[27] = Selectivity index, ratio of LD50 for human HepG2 cells to MIC80 for Cryptococcus neoformans H99; assay type: toxicity; details: read-out: Selectivity Index
Summary of the method: (§7)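 SI = LD₅₀/MIC₈₀. Cytotoxicity: A549 or HepG2 cells (DMEM, 10% FBS, passage 7, 10⁵ cells/well) adhered 14 h, then exposed to 0.03–128 μg/mL for 24 or 48 h at 37°C, 5% CO₂; MTT 4 h, formazan dissolved in DMSO, read at 570 nm. MIC₈₀ against C. neoformans from broth microdilution in HEPES-buffered YNB, pH 7.0.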

Aspergillus fumigatus [28] = assay: Antifungal activity against Aspergillus fumigatus assessed as FICI in presence of voriconazole; assay type: functional; summary of the method: as §1
[Candida] auris [29] = Antifungal activity against Candida auris assessed as FICI in presence of voriconazole; assay type: functional, Candidozyma auris; summary of the method: as §1
Pichia kudriavzevii [30] = assay: Antifungal activity against Candida krusei 6258 assessed as FICI in presence of fluconazole; assay type: functional; summary of the method: as §1
Pichia kudriavzevii [31] = assay: Antifungal activity against multi-drug resistant Candida krusei measured after 24 to 72 hrs; assay type: functional; summary of the method: as §6
[Candida] auris [32] = Antifungal activity against Candida auris assessed as FICI in presence of fluconazole; assay type: functional, Candidozyma auris; summary of the method: as §1
Candida parapsilosis [33] = assay: Antifungal activity against Candida parapsilosis assessed as FICI in presence of voriconazole; assay type: functional; summary of the method: as §1
Pichia kudriavzevii [34] = assay: Antifungal activity against Candida krusei 6258 assessed as FICI in presence of itraconazole; assay type: functional; summary of the method: as §1
Pichia kudriavzevii [35] = assay: Antifungal activity against Candida krusei 6258 assessed as FICI in presence of caspofungin; assay type: functional; summary of the method: as §1
Candida albicans [36] = assay: Antifungal activity against Candida albicans assessed as FICI in presence of fluconazole; assay type: functional; summary of the method: as §1
[37] = Selectivity index, ratio of LD50 for human A549 cells to MIC80 for Cryptococcus neoformans H99; assay type: toxicity; details: read-out: Selectivity Index; summary of the method: as §7
Cryptococcus neoformans [38] = assay: Fungicidal activity against Cryptococcus neoformans H99 measured after 6 hrs by time-kill assay; assay type: functional, var grubii H99; summary of the method: as §3

Structure (SMILES) | fractional inhibitory concentration index (FICI) ([Candida] auris [1]) | fractional inhibitory concentration index (FICI) (Pichia kudriavzevii [2]) | Activity (Cryptococcus neoformans [3]) | fractional inhibitory concentration index (FICI) (Cryptococcus neoformans [4]) | fractional inhibitory concentration index (FICI) (Candida albicans [5]) | CC50 (A549) [µg/mL] | fractional inhibitory concentration index (FICI) (Aspergillus fumigatus [6]) | fractional inhibitory concentration index (FICI) (Candida parapsilosis [8]) | fractional inhibitory concentration index (FICI) (Aspergillus fumigatus [9]) | MIC80 (Candida parapsilosis [10]) [µg/mL] | fractional inhibitory concentration index (FICI) (Cryptococcus neoformans [11]) | MIC80 (Candida albicans [12]) [µg/mL] | fractional inhibitory concentration index (FICI) (Pichia kudriavzevii [13]) | MIC80 (Cryptococcus neoformans [14]) [µg/mL] | fractional inhibitory concentration index (FICI) (Candida albicans [15]) | fractional inhibitory concentration index (FICI) (Pichia kudriavzevii [16]) | fractional inhibitory concentration index (FICI) (Candida albicans [17]) | fractional inhibitory concentration index (FICI) (Cryptococcus neoformans [18]) | CC50 (HepG2) [µg/mL] | fractional inhibitory concentration index (FICI) (Candida parapsilosis [19]) | also measured
O=C(N/N=C/c1cc(Br)cc(Br)c1O)c1ccc(Br)c(Br)c1 | 0.501 | 0.528 | Dose-dependent effect | 0.247 | 0.5 | 64 (≈ 115 µM) | 2 | 2.015 | 0.281 | 16 (≈ 28.8 µM) | 0.237 | > 16 | 0.254 | 0.06 (≈ 0.108 µM) | 0.37 | 0.121 | 0.271 | 0.247 | 64 (≈ 115 µM) | 2.007 | MFC100 (Cryptococcus neoformans [7]): 0.12 µg/mL (≈ 0.216 µM); fractional inhibitory concentration index (FICI) (Pichia kudriavzevii [20]): 0.31; fractional inhibitory concentration index (FICI) (Candida parapsilosis [21]): 1.001; fractional inhibitory concentration index (FICI) ([Candida] auris [22]): 1.12; fractional inhibitory concentration index (FICI) (Cryptococcus neoformans [23]): 0.247; MIC80 (Aspergillus fumigatus [24]): > 16 µg/mL; MIC80 ([Candida] auris [25]): 16 µg/mL (≈ 28.8 µM); MIC80 (Pichia kudriavzevii [26]): > 16 µg/mL; selectivity ratio [27]: 1070; fractional inhibitory concentration index (FICI) (Aspergillus fumigatus [28]): 1.031; fractional inhibitory concentration index (FICI) ([Candida] auris [29]): 1.001; fractional inhibitory concentration index (FICI) (Pichia kudriavzevii [30]): 1; MIC80 (Pichia kudriavzevii [31]): 4 µg/mL (≈ 7.2 µM); fractional inhibitory concentration index (FICI) ([Candida] auris [32]): 1.001; fractional inhibitory concentration index (FICI) (Candida parapsilosis [33]): 1.03; fractional inhibitory concentration index (FICI) (Pichia kudriavzevii [34]): 0.153; fractional inhibitory concentration index (FICI) (Pichia kudriavzevii [35]): 0.125; fractional inhibitory concentration index (FICI) (Candida albicans [36]): 0.563; selectivity ratio [37]: 1070
O=C(N/N=C/c1cc(Cl)cc(Cl)c1O)c1ccc(Br)c(Br)c1 | 0.5 | 1.24 | Dose-dependent effect | 0.247 | 1 | 32 (≈ 68.5 µM) | 2 | 0.258 | 1.008 | 1 (≈ 2.14 µM) | 0.237 | 2 (≈ 4.28 µM) | 0.56 | 0.03 (≈ 0.0642 µM) | 0.091 | 1.004 | 0.077 | 0.247 | 32 (≈ 68.5 µM) | 1.25 | MFC100 (Cryptococcus neoformans [38]): 1 µg/mL (≈ 2.14 µM); fractional inhibitory concentration index (FICI) (Pichia kudriavzevii [20]): 1.03; fractional inhibitory concentration index (FICI) (Candida parapsilosis [21]): 0.501; fractional inhibitory concentration index (FICI) ([Candida] auris [22]): 1.12; fractional inhibitory concentration index (FICI) (Cryptococcus neoformans [23]): 0.247; MIC80 (Aspergillus fumigatus [24]): 8 µg/mL (≈ 17.1 µM); MIC80 ([Candida] auris [25]): 0.5 µg/mL (≈ 1.07 µM); MIC80 (Pichia kudriavzevii [26]): 0.25 µg/mL (≈ 0.535 µM); selectivity ratio [27]: 1070; fractional inhibitory concentration index (FICI) (Aspergillus fumigatus [28]): 1.031; fractional inhibitory concentration index (FICI) ([Candida] auris [29]): 0.5; fractional inhibitory concentration index (FICI) (Pichia kudriavzevii [30]): 0.25; MIC80 (Pichia kudriavzevii [31]): 0.25 µg/mL (≈ 0.535 µM); fractional inhibitory concentration index (FICI) ([Candida] auris [32]): 0.5; fractional inhibitory concentration index (FICI) (Candida parapsilosis [33]): 1.5; fractional inhibitory concentration index (FICI) (Pichia kudriavzevii [34]): 0.53; fractional inhibitory concentration index (FICI) (Pichia kudriavzevii [35]): 1.001; fractional inhibitory concentration index (FICI) (Candida albicans [36]): 0.252; selectivity ratio [37]: 1070
